# Source: ChEMBL document CHEMBL1127580 (J Med Chem, 1994)
# Experiments:
# [1] = target: Sodium-dependent dopamine transporter (Rattus norvegicus) (UniProt P23977); experiment: Inhibitory effect of [3H]cocaine binding when pre incubation was conducted under reduced lighting; design: concentration or dose not given beside the values
# How it was run: (§1)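 Ligand (final 100 μM or as indicated, in DMSO or H2O) or vehicle preincubated 5 min with rat striatal membranes, either under reduced lighting or 4 in. from a UV source. […] Remaining binding expressed as percent of control.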
# [2] = target: Sodium-dependent dopamine transporter (Rattus norvegicus) (UniProt P23977); experiment: Inhibitory effect of [3H]cocaine binding when pre incubation was conducted under ultraviolet light; design: concentration or dose not given beside the values; how it was run: as §1
# Rattus norvegicus [3] = species: Rattus norvegicus; experiment: Tested for inhibition of [3H]-dopamine uptake into rat striatal synaptosomes; type: functional; conditions: Brain
# [4] = target: Sodium-dependent dopamine transporter (Rattus norvegicus, UniProt P23977); experiment: Tested for inhibition of [3H]cocaine binding to rat striatal P2 membranes; type: cell membranes, Membrane
# How it was run: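 Fresh rat striatal P2 membranes in 10 mM Na2HPO4/0.25 M sucrose, pH 7.4, 200 μg protein. Filtration on PEI-soaked GF/B filters.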
# Rattus norvegicus [5] = species: Rattus norvegicus; experiment: Tested for inhibition of [3H]dopamine uptake into rat striatal synaptosomes; type: functional; conditions: Brain
# Sodium-dependent dopamine transporter (Rattus norvegicus), sequence (P23977 whole entry): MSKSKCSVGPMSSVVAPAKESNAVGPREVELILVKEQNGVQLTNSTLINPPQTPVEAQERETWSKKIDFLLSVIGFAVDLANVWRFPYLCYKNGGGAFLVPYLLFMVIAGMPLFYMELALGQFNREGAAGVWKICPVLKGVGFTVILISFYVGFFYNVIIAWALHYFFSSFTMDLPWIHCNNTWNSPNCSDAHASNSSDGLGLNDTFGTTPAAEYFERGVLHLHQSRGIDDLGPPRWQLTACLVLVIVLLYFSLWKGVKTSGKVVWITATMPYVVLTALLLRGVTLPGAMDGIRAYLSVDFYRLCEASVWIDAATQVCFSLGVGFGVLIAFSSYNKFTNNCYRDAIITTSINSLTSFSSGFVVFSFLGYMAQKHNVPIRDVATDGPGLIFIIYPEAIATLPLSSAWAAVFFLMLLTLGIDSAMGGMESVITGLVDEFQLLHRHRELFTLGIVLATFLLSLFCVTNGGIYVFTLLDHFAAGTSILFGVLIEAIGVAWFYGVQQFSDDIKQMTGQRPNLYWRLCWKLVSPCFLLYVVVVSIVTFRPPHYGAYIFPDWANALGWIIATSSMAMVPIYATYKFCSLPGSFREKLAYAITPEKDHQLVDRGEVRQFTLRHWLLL
# Sodium-dependent dopamine transporter, sequence (P23977 whole entry): as above
Structure (SMILES),Control [1],Control [2],IC50 (Rattus norvegicus [3]),IC50 [4],IC50 (Rattus norvegicus [5])
"COC(=O)[C@@H]1C2CC[C@@H](C[C@@H]1OC(=O)c1ccccc1)N2C (single isomer, unassigned) [COCAINE]",138%,74.1%,210 nM,,
COC(=O)C1C(OC(=O)Nc2ccc(N=[N+]=[N-])cc2)C[C@H]2CCC1N2C (some centres undefined),86.3%,32.5%,1180 nM,1000 nM,
COC(=O)C1C(OC(=O)Nc2cccc(N=[N+]=[N-])c2)C[C@H]2CCC1N2C (some centres undefined),102%,39.1%,3900 nM,630 nM,
COC(=O)C1C(OC(=O)Nc2cccc(N=C=S)c2)C[C@H]2CCC1N2C (some centres undefined),33.4%,29.1%,,960 nM,4900 nM
COC(=O)C1C(OC(=O)Nc2ccc(N=C=S)cc2)C[C@H]2CCC1N2C (some centres undefined),12.3%,18.5%,490 nM,260 nM,
